The text below walks through data of ChEMBL document CHEMBL1137618, “Synthesis and structure-activity relationship studies of 3,6-diazabicyclo[3.2.0]heptanes as novel alpha4beta2 nicotinic acetylcholine receptor selective agonists” (J Med Chem, 2007).

The structures appear in SMILES notation.

Assay [1] concerns the target T1, Neuronal acetylcholine receptor; alpha3/beta4 (Homo sapiens, UniProt P30926+P32297). The assay is described as follows: Agonist activity at recombinant human alpha-3-beta-4 nAChR expressed in HEK293 cells assessed as induction of calcium influx by FLIPR assay. Type of assay: functional, cell-based.
Assay [2] in a line: Displacement of [3H]cytisine from neuronal nicotinic acetylcholine receptor in rat brain membrane. Type of assay: cell membranes. For orientation: In a radioligand displacement assay an active substance lowers the binding of a labelled ligand.
Assay [3] has as its target T2, Neuronal acetylcholine receptor; alpha4/beta2 (Homo sapiens, UniProt P17787+P43681). As to the kind of experiment: Agonist activity at recombinant human alpha-4-beta-2 nAChR expressed in HEK293 cells assessed as induction of calcium influx by FLIPR assay relative to nicotine. Type of assay: functional, cell-based. In outline: (§1)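 HEK-293 lines stably expressing human α4β2 or α3β4 nAChR, grown 24-48 h at 37 °C on poly-D-lysine in DMEM/10% FBS. Loaded with 2-4 µM Fluo-4 AM for ~0.75-1 h at room temperature in the dark, in NMDG Ringer pH 7.4. Serial log dilutions added, then peak calcium fluorescence read on FLIPR after buffer-blank subtraction.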

The target of assay [4] is T2, Neuronal acetylcholine receptor; alpha4/beta2. The assay is described as follows: Agonist activity at recombinant human alpha-4-beta-2 nAChR expressed in HEK293 cells assessed as induction of calcium influx by FLIPR assay. Type of assay: functional, cell-based.
The target in assay [5] is T1, Neuronal acetylcholine receptor; alpha3/beta4. The assay is described as follows: Agonist activity at recombinant human alpha3beta4 nAChR expressed in HEK293 cells assessed as induction of calcium influx by FLIPR assay relative to nicotine. Type of assay: functional, cell-based. An outline of the steps: as §1

T2 sequence (P17787 whole entry): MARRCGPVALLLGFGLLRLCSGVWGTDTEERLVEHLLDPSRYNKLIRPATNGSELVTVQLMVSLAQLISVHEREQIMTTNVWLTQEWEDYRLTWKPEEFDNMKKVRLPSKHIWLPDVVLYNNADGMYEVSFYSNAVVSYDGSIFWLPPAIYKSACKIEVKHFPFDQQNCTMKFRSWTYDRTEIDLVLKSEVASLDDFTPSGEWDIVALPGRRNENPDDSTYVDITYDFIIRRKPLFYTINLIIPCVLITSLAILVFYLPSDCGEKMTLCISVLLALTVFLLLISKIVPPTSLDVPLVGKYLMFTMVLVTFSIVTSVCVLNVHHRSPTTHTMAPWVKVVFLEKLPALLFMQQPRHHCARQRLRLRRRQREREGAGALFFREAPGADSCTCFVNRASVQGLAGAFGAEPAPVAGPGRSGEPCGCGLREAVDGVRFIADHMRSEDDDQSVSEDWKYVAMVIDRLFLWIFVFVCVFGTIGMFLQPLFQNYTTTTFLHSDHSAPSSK
T2 sequence (P43681 whole entry): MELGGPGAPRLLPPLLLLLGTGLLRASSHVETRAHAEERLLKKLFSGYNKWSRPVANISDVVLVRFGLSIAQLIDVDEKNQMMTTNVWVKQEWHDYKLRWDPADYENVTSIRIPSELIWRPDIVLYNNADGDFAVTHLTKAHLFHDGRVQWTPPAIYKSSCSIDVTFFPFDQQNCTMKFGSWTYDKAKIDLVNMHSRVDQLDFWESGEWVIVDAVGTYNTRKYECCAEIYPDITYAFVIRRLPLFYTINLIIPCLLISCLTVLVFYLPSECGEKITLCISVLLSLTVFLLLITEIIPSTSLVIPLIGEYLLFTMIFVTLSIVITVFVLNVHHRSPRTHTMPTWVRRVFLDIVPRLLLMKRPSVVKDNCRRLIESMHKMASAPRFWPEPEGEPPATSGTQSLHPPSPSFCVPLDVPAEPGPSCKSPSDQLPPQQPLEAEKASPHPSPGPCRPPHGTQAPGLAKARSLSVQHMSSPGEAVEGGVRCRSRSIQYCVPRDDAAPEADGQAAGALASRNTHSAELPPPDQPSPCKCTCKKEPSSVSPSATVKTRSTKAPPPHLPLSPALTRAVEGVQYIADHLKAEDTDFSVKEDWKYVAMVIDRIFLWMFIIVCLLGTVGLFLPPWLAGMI
T1 sequence (P30926 whole entry): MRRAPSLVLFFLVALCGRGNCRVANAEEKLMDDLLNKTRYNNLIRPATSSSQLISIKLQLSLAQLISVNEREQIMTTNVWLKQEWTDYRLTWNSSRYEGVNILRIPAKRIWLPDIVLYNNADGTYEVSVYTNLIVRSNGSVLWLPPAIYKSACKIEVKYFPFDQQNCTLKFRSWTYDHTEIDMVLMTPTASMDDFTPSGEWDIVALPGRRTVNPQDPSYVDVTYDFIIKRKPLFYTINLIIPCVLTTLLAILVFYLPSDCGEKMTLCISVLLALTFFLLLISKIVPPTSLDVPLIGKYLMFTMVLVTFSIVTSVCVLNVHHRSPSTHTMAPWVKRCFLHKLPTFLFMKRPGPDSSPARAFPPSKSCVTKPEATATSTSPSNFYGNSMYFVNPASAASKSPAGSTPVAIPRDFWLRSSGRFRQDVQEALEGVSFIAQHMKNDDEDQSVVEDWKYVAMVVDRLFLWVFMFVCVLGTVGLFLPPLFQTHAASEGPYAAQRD
T1 sequence (P32297 whole entry): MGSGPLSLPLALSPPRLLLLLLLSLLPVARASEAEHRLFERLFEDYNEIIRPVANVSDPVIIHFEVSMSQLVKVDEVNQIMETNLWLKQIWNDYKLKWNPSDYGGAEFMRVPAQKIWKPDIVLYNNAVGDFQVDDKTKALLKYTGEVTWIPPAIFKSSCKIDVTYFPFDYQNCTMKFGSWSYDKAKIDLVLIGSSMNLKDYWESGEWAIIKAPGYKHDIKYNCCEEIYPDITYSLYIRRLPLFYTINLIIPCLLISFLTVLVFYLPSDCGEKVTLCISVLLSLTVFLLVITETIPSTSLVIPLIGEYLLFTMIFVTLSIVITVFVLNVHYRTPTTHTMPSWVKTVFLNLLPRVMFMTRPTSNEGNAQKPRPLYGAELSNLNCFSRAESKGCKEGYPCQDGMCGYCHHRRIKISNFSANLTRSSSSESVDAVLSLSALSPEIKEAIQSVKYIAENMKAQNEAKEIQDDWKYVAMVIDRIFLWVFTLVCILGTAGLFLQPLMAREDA

Take `Cc1cc(N2C[C@H]3CNC[C@H]32)cnc1Cl`: the EC50 was 0.6 µM in assay [1] (read-out: EC50), 0.2 µM in assay [4] (read-out: EC50) and 0.229 µM in assay [4] (read-out: Log EC50 (converted)). The affinity in assay [2], expressed as Ki, was 0.0002 µM. In assay [2], the “Log Ki” value is -9.7. The values for the Activity in assay [3] and in assay [5] were 133% and 97%, respectively.
With `COc1cncc(N2C[C@H]3CN[C@H]3C2)c1`, the EC50 in assay [1] (read-out: EC50) and in assay [4] (read-out: EC50) was 1 µM each time. The Ki in assay [2] is 0.0001 µM. Besides, the “Log Ki” value in assay [2] is -9.96. Also, the results for the Activity in assay [3] and in assay [5] were 130% and 99%, respectively.
Take `Cc1cc(N2C[C@@H]3CNC[C@@H]32)cnc1C`: the EC50 was 12.3 µM in assay [1] (read-out: EC50), 12 µM in assay [1] (read-out: Log EC50 (converted)) and 1.5 µM in assay [4] (read-out: EC50). In assay [2], this molecule returned a Ki of 0.0031 µM. The “Log Ki” value in assay [2] is -8.51. For the same molecule, the values for the Activity in assay [3] and in assay [5] were 83% and 78%, respectively.

A word on the EC50: it is the concentration that produces a half-maximal response. By Ki is commonly meant the equilibrium dissociation constant of an inhibitor or competing ligand from its target.
